Source: PubChem (several laboratories)
IDE cell activ – boosts human insulin-degrading enzyme activity in HEK cells; P14735; FAbeta-B cleavage, fluorescence polarization; 0% vehicle, 100% cell-free pure enzyme wells; activation, % at 5.96 µM; 340,000 compounds, 0.073% hits; AID 493087;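 active = activation above the mean of all tested compounds plus 3 SD, set per screening campaign, cut at about 17% in these data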
HDAC3 inhib – blocks human histone deacetylase 3; recombinant HDAC3, fluorogenic peptide/trypsin coupled, fluorescence; inhibition, % at 8.3 µM; 320,000 compounds, 0.15% hits; in the data active = inhibition above about 26%, passing the limit was not always enough
Target sequence (O15379 whole entry, looked up): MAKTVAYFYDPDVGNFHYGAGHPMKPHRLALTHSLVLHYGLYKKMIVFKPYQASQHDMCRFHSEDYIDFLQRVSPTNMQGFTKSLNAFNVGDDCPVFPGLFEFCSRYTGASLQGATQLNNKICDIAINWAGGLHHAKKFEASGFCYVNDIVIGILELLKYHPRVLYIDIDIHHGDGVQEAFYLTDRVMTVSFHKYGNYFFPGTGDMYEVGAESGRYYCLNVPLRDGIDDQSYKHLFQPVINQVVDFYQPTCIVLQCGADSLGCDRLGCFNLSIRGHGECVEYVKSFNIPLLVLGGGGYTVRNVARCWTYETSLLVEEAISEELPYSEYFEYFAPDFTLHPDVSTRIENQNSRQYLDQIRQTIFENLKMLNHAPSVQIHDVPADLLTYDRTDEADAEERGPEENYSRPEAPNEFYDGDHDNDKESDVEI
IDE cell inh – inhibitors of human insulin-degrading enzyme in cells; 320,000 compounds, 0.41% hits; inhibition, % at 5.59 µM; HEK cells, FAbetaB cleavage, fluorescence polarization; P14735;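 active = percent inhibition above the average of all tested compounds plus 3 SD, set per screening campaign, cut at about 16% in these data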;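 note: IDE supplied by intact live HEK cells; FP after avidin binding of uncleaved biotin substrate so inhibition keeps polarization high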
TbMetRS inhib – Trypanosoma brucei MetRS inhibition; purified T. brucei MetRS, ATP depletion, Kinase-Glo luminescence; inhibition, % at 11.9 µM; 360,000 compounds, 0.4% hits; AID 624268;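 active = inhibition above a per-plate cutoff of the control wells' mean inhibition plus 3 SD, cut at about 5.5% in these data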
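Test system: purified T. brucei MetRS enzyme. Also added: ATP, methionine and E. coli bulk tRNA substrates. Compound: 11.9 µM single point. Schedule: 15 min enzyme-compound preincubation, 2 h reaction, 10 min detection, 25 °C. Signal: luciferase luminescence of residual ATP, Kinase-Glo. Evaluation: percent inhibition versus plate control medians. Controls: DMSO wells, low control.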
Yeast superoxide – caloric restriction mimetics inhibiting age-related superoxide in yeast. superoxide response (% of plate mean), % at 10 µM. 330,000 compounds, 0.18% hits. AID 2690. S. cerevisiae aged cells, superoxide DHE fluorescence; active compounds read low;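 active = superoxide response under a set limit, about three screen SD below normal, cut at about 65% in these data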;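 note: yeast aged for seven days with compound at 30 °C before DHE staining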
Efflux pump mplx – blocks antifungal efflux pumps in multiplex yeast assay; S. cerevisiae Candida pump triplex, Nile Red efflux; inhibition, % at 10 µM; 330,000 compounds, 0.44% hits;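 active = plate passing quality check with inhibition over a set limit, or well fluorescence over plate mean plus 4 SD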;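 note: Nile Red retained in pooled yeast measured as flow cytometry median fluorescence; higher means more Nile Red kept so more efflux inhibition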
TbMetRS confirm – Trypanosoma brucei MetRS inhibition confirmed; inhibition, % at 11.9 µM; AID 624412; T. brucei MetRS enzyme, luminescence (ATP depletion); 1,400 compounds, 93% hits; shares compounds with TbMetRS inhib; in the data active = inhibition above about 7%
Jurkat cytotox – Jurkat T cell cytotoxicity for MetRS hits. 1,400 compounds, 12% hits. inhibition, % at 8.3 µM. AID 624413. Jurkat cells viability, ATP luminescence. shares compounds with TbMetRS inhib; in the data active = inhibition above about 15%
TbMetRS FP orth – T. brucei MetRS inhibition, orthogonal assay. purified T. brucei MetRS, fluorescence polarization. 1,400 compounds, 44% hits. inhibition, % at 11.9 µM. shares compounds with TbMetRS inhib. AID 651607; in the data active = inhibition above about 17%
Each line names hits and unclear results; the compound was inactive in the other large screens (follow-up assays come after a bar, where shown). Rows were chosen to be rich in hits. Some 1.4% of all compounds tested hit in one or more screens of this group.

O=C1CC2(CCN(C(=O)C(=O)c3c[nH]c4ccccc34)CC2)Oc2ccccc21	TbMetRS inhib 20 | TbMetRS confirm 33 | Jurkat cytotox inactive | TbMetRS FP orth 18
O=C(NCc1nc2ccccc2[nH]1)C1=C[C@@H](c2csc3ccccc23)C[C@@H](OCc2ccc(CO)cc2)O1	TbMetRS inhib 41 | TbMetRS confirm 82 | Jurkat cytotox inactive | TbMetRS FP orth 50
CC1=C(C(=O)OCc2ccc3c(c2)OCO3)C(c2cccc([N+](=O)[O-])c2)NC(=O)N1 (stereo unspecified)	none
Clc1ccc(CN2CCC(c3nc4ccc(Cl)cc4[nH]3)CC2)cc1	TbMetRS inhib 8.4 | TbMetRS confirm 17 | Jurkat cytotox 21 | TbMetRS FP orth inactive
Fc1ccc(C[n+]2csc3ccccc32)cc1	none
O=C1/C(=C/c2ccc(O)c(O)c2)SC(=S)N1Nc1ccccc1	none (no result: HDAC3 inhib, IDE cell inh, Yeast superoxide, Efflux pump mplx)
CC(C)CCNC(=O)Nc1ccc2c(c1)N(C)C(=O)CS2	none
Cc1ccc2[nH]c(CSc3ccccc3)cc(=O)c2c1	TbMetRS inhib 11 | TbMetRS confirm 23 | Jurkat cytotox inactive | TbMetRS FP orth inactive
CCOC1=C2CN(S(=O)(=O)c3ccc(C)cc3)C(c3ccccc3)CC2N(S(=O)(=O)c2ccc(C)cc2)C(c2ccc(Br)cc2)C1 (stereo unspecified)	none (no result: IDE cell activ, HDAC3 inhib, IDE cell inh, Yeast superoxide, Efflux pump mplx)
NC1=NC2(CCCC2)n2c(nc3ccccc32)N1	none
COc1ccc2c(c1)CCC(C)N2C(=O)C(=O)c1c[nH]c2ccccc12 (stereo unspecified)	TbMetRS inhib 12 | TbMetRS confirm 17 | Jurkat cytotox inactive | TbMetRS FP orth inactive
O=C(NCc1nc2ccccc2[nH]1)c1cccc(S(=O)(=O)N2CCCC2)c1	TbMetRS inhib 7.9 | TbMetRS confirm 19 | Jurkat cytotox inactive | TbMetRS FP orth inactive
Brc1ccccc1CN1CCN(Cc2c[nH]c3ccccc23)CC1	none (no result: IDE cell activ, TbMetRS inhib)
CCCCN(CC)CCCNC(=O)c1cn(-c2ccc(OC)cc2)c(=O)c2ccccc12	none
Cn1nc(C(F)(F)F)c(-c2ccc(F)cc2)c1NC(=O)Nc1ccc(F)cc1	TbMetRS inhib 9.4 (no result: IDE cell activ) | TbMetRS confirm 21 | Jurkat cytotox inactive | TbMetRS FP orth inactive
CCCCCCCCN1C(=O)[C@H](CC(=O)NCc2cccc3ccccc23)C[C@@]2(C(=O)OCC)CCCC=C12	none (no result: IDE cell activ, HDAC3 inhib, IDE cell inh, Yeast superoxide, Efflux pump mplx)
COCCCN(CC(=O)Nc1ccc(F)cc1)S(=O)(=O)c1cccs1	none
CSc1nc(N(C)C)nc(N(C)C#N)n1	none
Cc1cc(NC(=O)c2ccc(Cl)cc2Cl)n(CCC#N)n1	TbMetRS inhib 6.4 | TbMetRS confirm 13 | Jurkat cytotox inactive | TbMetRS FP orth inactive
COc1ccc(-c2ccc(-c3noc(-c4ccccc4C)n3)c(OC)n2)cc1	none
C=CCc1cccc(CNc2nc3ccccc3n2CCC)c1O	HDAC3 inhib inconclusive, TbMetRS inhib 19 | TbMetRS confirm 31 | Jurkat cytotox inactive | TbMetRS FP orth 18
Cc1ccccc1-c1cc2nc(NCCc3ccncc3)n(C)c(=O)c2s1	none (no result: IDE cell activ, HDAC3 inhib, IDE cell inh, Yeast superoxide, Efflux pump mplx)
O=C(Cn1cnc2ccccc21)Nc1cc(C(F)(F)F)ccc1N1CCOCC1	TbMetRS inhib 27 | TbMetRS confirm 43 | Jurkat cytotox inactive | TbMetRS FP orth 23
O=[N+]([O-])c1ccc(CN2CCN(Cc3c[nH]c4ccccc34)CC2)cc1	TbMetRS inhib 6.2 | TbMetRS confirm 19 | Jurkat cytotox inactive | TbMetRS FP orth inactive
CCCCNC(=O)C(NC(=O)c1ccc(C)cc1)C(=O)c1ccccc1 (stereo unspecified)	none (no result: IDE cell activ, HDAC3 inhib, IDE cell inh, Yeast superoxide, Efflux pump mplx)
O=C(CSc1nc2ccccc2o1)Nc1cc(C(F)(F)F)ccc1N1CCOCC1	none
O=C(NNS(=O)(=O)c1ccccc1[N+](=O)[O-])c1cc2ccccc2cc1O	TbMetRS inhib 34 | TbMetRS confirm 49 | Jurkat cytotox inactive | TbMetRS FP orth 24
